Screens (PubChem)
RGS4 inh: RGS4 inhibitors, primary screen, cell-based, HEK293 M3R inducible RGS4, calcium flux; Regulator of G-protein signaling 4 (Homo sapiens), P49798; Fluo-4 calcium flux; active compounds read high; triggered by carbachol at its EC20; B-score at 10 µM; 310,000 compounds, 0.45% hits; AID 463165, 2010;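 active means B-score, a plate-corrected calcium signal, over three deviations above library mean, with baseline fluorescence within five deviations of library mean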;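 further: RGS4 expression induced by doxycycline in cells with stable M3 receptor; B-score is computed from the integrated fluorescence ratio over baseline after carbachol; higher B-score means a larger calcium signal and so more RGS4 inhibition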
Target sequence (P49798 whole entry, looked up): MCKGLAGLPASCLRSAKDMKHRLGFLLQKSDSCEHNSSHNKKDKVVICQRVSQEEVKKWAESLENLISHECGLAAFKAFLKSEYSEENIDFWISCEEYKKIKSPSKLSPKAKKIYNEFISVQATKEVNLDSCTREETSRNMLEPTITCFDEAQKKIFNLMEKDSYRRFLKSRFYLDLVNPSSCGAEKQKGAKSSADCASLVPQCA
RGS4 pot: RGS4 potentiators or activators, primary screen, cell-based, HEK293 M3R inducible RGS4, calcium flux; carbachol calcium flux Fluo4; active compounds read low; B-score at 10 µM; 310,000 compounds, 0.92% hits; AID 463111, 2010;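 active means B-score of the integrated calcium signal more than 4 SD below the library mean, with starting fluorescence not abnormally high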;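 further: negative B-score means reduced calcium response which marks RGS4 activation or potentiation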
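test system = M3R-expressing HEK293 line, RGS4 induced by doxycycline | probe or stimulus = carbachol at ECmax as muscarinic agonist stimulus | timing = dye loading 30 min 37 °C, buffer rest 30 min RT | signal = calcium dye Fluo4 fluorescence | evaluation = B score from integrated fluorescence ratio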
MrgX1 antagonist: antagonists of human MrgX1 receptor, primary screen, HEK293 cells, Fluo-4 calcium flux; Mas-related G-protein coupled receptor member X1 (Homo sapiens), Q96LB2; BAM8-22 antagonism; active compounds read low; B-score at 10 µM; 310,000 compounds, 1.3% hits;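 active means calcium-response B-score plate-corrected more than 3 library SD below zero, starting fluorescence within 5 deviations, no agonist response on first addition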;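 further: peak minus trough fluorescence over baseline after final BAM8-22 challenge near maximal dose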
Target sequence (Q96LB2 whole entry, looked up): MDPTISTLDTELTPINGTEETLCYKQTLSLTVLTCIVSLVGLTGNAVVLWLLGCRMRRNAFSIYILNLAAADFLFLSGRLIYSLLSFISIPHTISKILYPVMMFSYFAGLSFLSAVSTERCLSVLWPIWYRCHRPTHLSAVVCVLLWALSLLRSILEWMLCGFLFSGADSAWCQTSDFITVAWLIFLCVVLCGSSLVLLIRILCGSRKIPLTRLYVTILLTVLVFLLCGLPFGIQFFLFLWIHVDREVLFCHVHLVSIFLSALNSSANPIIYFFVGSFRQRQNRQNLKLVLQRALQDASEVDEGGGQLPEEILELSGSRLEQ
MrgX1 PAM: positive allosteric modulators of MrgX1, primary screen, HEK293 cells, Fluo-4 calcium flux; Mas-related G-protein coupled receptor member X1 (Homo sapiens), Q96LB2; FDSS; active compounds read high; B-score at 10 µM; 310,000 compounds, 0.63% hits;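 active means plate-corrected calcium response at least 3 library SD above typical, normal starting fluorescence, not activating the receptor alone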;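 further: compound read alongside a low EC10 to EC30 dose of BAM8-22 agonist; peak minus trough fluorescence over baseline measured at the second addition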
MrgX1 ag: agonists of human MrgX1 receptor, primary screen, HEK293 cells, Fluo-4 calcium flux; Mas-related G-protein coupled receptor member X1 (Homo sapiens), Q96LB2; Fluo-4 calcium fluorescence, agonist mode; active compounds read high; B-score at 10 µM; 310,000 compounds, 0.44% hits; AID 588627, 2011;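 active means calcium response B-score plate-corrected fluorescence ratio at least 3 library SD, with starting fluorescence B-score inside 5 SD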
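Test system: HEK293 cells stably expressing human MrgX1 receptor; amount: 15,000 cells per well; doses: compound delivered in addition one of three; times: overnight plating before 1 h dye loading; detection: Fluo-4 NW calcium-flux fluorescence, kinetic read; read-out basis: B-scored fluorescence response ratio; controls: positive and negative controls per plate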
Numbers without * were called inactive; i = inactive; . = no result given. Shown are actives, neighbours in structure and some others; about 3.5% of the full set was active somewhere.

SMILES	RGS4 inh	RGS4 pot	MrgX1 antagonist	MrgX1 PAM	MrgX1 ag
O=C(COC(=O)c1ccccc1N1C(=O)C2C3CCC(C3)C2C1=O)c1ccccc1 (stereo not drawn)	i	i	i	i	i
Cn1c(/C(C#N)=C(\O)c2cccc(F)c2)nc2ccccc21	i	i	-5.4*	i	i
CCCCCC(=O)Nc1cccc(C2=NOC3(C2)C[C@@H](C(N)=O)N(C(=O)c2cc([N+](=O)[O-])cc([N+](=O)[O-])c2)C3)c1 (stereo partly drawn)	i	i	-6.1*	i	i
Cc1cc(=O)oc2cc(OCC(=O)OCC(=O)Nc3c(C)n(C)n(-c4ccccc4)c3=O)ccc12	i	i	-8.8*	i	i
O=C(N/N=C/c1c[nH]c2ccc(Br)cc12)c1ccc2c(c1)OCO2	i	i	i	i	45*
CCCc1cc(=O)oc2cc(C)cc(O)c12	i	i	i	i	35*
CC1=C(C)CS(=O)N(c2ccc(S(N)(=O)=O)cc2)C1 (stereo not drawn)	i	i	i	i	53*
Cc1nnc(N/N=C/c2ccc(Br)cc2)n1N	i	i	i	18*	i
O=C(Nc1cccnc1Cl)c1ccc(Cl)cc1	i	i	i	i	i
COc1cccc(CC(=O)N2CCN(c3ccccc3[N+](=O)[O-])CC2)c1	i	i	i	i	i
CN(C)CCCN1C(=O)c2cccc3c([N+](=O)[O-])ccc(c23)C1=O	.	.	-9.4*	i	i
CCOC(=O)N1CCN(C(=O)c2cn(CC)c3cc(N4CCN(C)CC4)c(F)cc3c2=O)CC1	i	i	-7.6*	i	i
COc1ccc(CN(C(=O)CSc2nnc(-c3c[nH]c4ccccc34)o2)c2ccc(F)cc2)cc1OC	i	-8.4*	i	i	i
O=C1S/C(=C/c2ccc(N3CCOCC3)o2)C(=O)N1Cc1ccc(F)cc1	i	i	i	i	46*
Cc1occc1C(=O)NC(C)C1CCCO1 (stereo not drawn)	i	i	-9.3*	i	i
c1cncc(CSc2nnc(-c3cccnc3)n2Cc2ccco2)c1	i	i	.	.	.
COc1cnn(-c2ccc(C)cc2)c(=O)c1SCc1ccccc1	i	i	i	i	30*
COc1ccccc1NC(=O)Nc1nc(CC(=O)NCc2ccc(F)cc2)cs1	i	i	i	i	i
O=C(/C=C/c1cccc(Br)c1)c1ccc2c(c1)OCO2	i	i	i	8.3*	i
Cn1c(C(=O)Nc2ccc3c(c2)OCCO3)cc2c(=O)n(C)c3ccccc3c21	i	-7.2*	i	i	i
Cc1ccccc1C(=O)NNC(=O)c1ccc(F)cc1	i	i	-7.1*	i	i
CC(C)On1c(SC(C)C)nc2ccccc2c1=O	i	i	i	i	i
CSc1nnc(-c2ccc(S(=O)(=O)N3CCCCC3)cc2)o1	i	i	i	i	i
O=C(Nc1ccc(Cl)cc1)OCc1cc(-c2ccccc2Cl)on1	i	i	i	i	i
CCOc1ccc(S(=O)(=O)NC(Cc2cnc[nH]2)C(=O)O)cc1 (stereo not drawn)	i	i	-4.9*	i	i
SMILES	RGS4 inh	RGS4 pot	MrgX1 antagonist	MrgX1 PAM	MrgX1 ag
O=C(Cc1ccc(Cl)cc1)Nc1ccc(C(=O)N2CCOCC2)cc1	i	i	i	i	i
[S-]c1nnc(-c2ccc(Br)cc2)n1-c1ccccc1.[Zn+2]	i	i	i	i	i
[O-][n+]1c2ccccc2[n+]([O-])c2cc(O)ccc21	i	i	i	i	i
CC1(C)CC(=O)c2sc(NS(C)(=O)=O)nc2C1	i	i	i	i	i
C[C@H]1O[C@H](O[C@H]2[C@H](O[C@@H]3CC[C@@]4(C)C(CC[C@]5(C)C4CC=C4[C@@H]6CC(C)(C)CC[C@]6(C(=O)O[C@@H]6O[C@H](CO)[C@@H](O)[C@H](O)[C@H]6O)CC[C@]45C)C3(C)C)O[C@H](C(=O)O)[C@@H](O)[C@@H]2O)[C@@H](O)[C@@H](O)[C@@H]1O (stereo partly drawn)	.	.	i	i	i
Cc1ccc(S(=O)(=O)C2CS(=O)(=O)CC2O)cc1 (stereo not drawn)	i	i	i	i	i
COc1ccc2cc(CN(Cc3cccnc3)S(=O)(=O)c3ccccc3)c(=O)[nH]c2c1	i	i	i	i	i
COc1ccc(-c2nc(O)c3cnccn23)cc1	i	i	i	i	i
CC(C)C1Oc2ccccc2N(CC(=O)N2CCOCC2)C1=O (stereo not drawn)	i	i	i	i	i
O=C(c1ccc(S(=O)(=O)Cc2cc(F)ccc2F)c([N+](=O)[O-])c1)N1CCCC1	i	i	i	7.2*	i
O=c1sc(Nc2ccccc2)nc2ccccc12	i	i	i	i	i
CCOc1ccccc1NC(=O)N1CCC(NC(=O)C2CCCCC2)CC1	i	i	.	.	.
COc1ccc(-c2nn(-c3ccccc3)cc2/C=N/O)cc1	i	i	i	i	i
O=[N+]([O-])c1cccc(S(=O)(=O)N/N=C\c2ccc3c(c2)OCO3)c1	i	i	i	13*	i
CC1CCN(Cc2c(C(=O)N/N=C/c3ccc(OC(C)C)cc3)nnn2-c2nonc2N)CC1	i	i	i	i	i
C#CCOCCOCCOCCNc1nc(N2CCN(C(=O)CCCCCCCCCCNC(=O)[C@H](CO)n3cc(CCCCCN)nn3)CC2)nc(N2CCN(C(=O)CCCCCCCCCCNC(=O)[C@H](CCCN=C(N)N)n3cc(C[C@@H](C)CC)nn3)CC2)n1	.	.	i	i	70*
COc1ccc(OC)c(-c2cc(C(F)(F)F)c3c(n2)sc2c(O)cc(=O)[nH]c23)c1	i	i	i	i	i
COc1cc(C(=O)N/N=C/c2ccc(OC(=O)c3cccc(C)c3)c(OC)c2)ccc1O	i	-7.1*	i	i	i
COc1ccc(OC)c(-c2csc(NC(=O)CN3C(=O)C4CCCCC4C3=O)n2)c1 (stereo not drawn)	i	i	i	i	i
Cc1cc(C)c(S(=O)(=O)Nc2ccc[nH]c2=O)c(C)c1	i	i	i	i	i
